Assay outcomes (PubChem)
RGS4 inh: RGS4 inhibitors, primary screen, cell-based, HEK293 M3R inducible RGS4, calcium flux. Regulator of G-protein signaling 4 (Homo sapiens), P49798. Fluo-4 calcium flux; stronger effect = higher value; triggered by carbachol at its EC20. B-score at 10 µM. 0.45% of 310,000 active;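 active = B-score, a plate-corrected calcium signal, over three deviations above library mean, with baseline fluorescence within five deviations of library mean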;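 note: RGS4 expression induced by doxycycline in cells with stable M3 receptor; B-score is computed from the integrated fluorescence ratio over baseline after carbachol; higher B-score means a larger calcium signal and so more RGS4 inhibition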
Target sequence (P49798 whole entry, looked up): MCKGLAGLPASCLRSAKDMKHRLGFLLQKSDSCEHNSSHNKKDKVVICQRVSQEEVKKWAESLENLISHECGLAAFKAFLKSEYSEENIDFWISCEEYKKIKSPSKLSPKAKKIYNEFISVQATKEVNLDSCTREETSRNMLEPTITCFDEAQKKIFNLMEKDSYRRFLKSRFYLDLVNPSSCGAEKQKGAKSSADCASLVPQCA
MrgX1 PAM: positive allosteric modulators of MrgX1, primary screen, HEK293 cells, Fluo-4 calcium flux. Mas-related G-protein coupled receptor member X1 (Homo sapiens), Q96LB2. FDSS; stronger effect = higher value. B-score at 10 µM. 0.63% of 310,000 active. AID 588675, 2011;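 active = plate-corrected calcium response at least 3 library SD above typical, normal starting fluorescence, not activating the receptor alone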;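 note: compound read alongside a low EC10 to EC30 dose of BAM8-22 agonist; peak minus trough fluorescence over baseline measured at the second addition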
Target sequence (Q96LB2 whole entry, looked up): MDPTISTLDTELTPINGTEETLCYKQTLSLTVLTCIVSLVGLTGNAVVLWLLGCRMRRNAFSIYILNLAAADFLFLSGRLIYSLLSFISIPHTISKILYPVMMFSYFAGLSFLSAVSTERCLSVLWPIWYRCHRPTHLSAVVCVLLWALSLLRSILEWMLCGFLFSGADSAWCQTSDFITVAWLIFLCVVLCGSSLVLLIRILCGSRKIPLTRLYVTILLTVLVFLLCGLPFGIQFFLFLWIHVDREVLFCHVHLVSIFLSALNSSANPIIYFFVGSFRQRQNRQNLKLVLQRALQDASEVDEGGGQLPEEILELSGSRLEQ
RGS4 act: RGS4 potentiators or activators, primary screen, cell-based, HEK293 M3R inducible RGS4, calcium flux; 0.92% of 310,000 active; B-score at 10 µM; AID 463111, 2010; carbachol calcium flux Fluo4; stronger effect = lower value;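 active = B-score of the integrated calcium signal more than 4 SD below the library mean, with starting fluorescence not abnormally high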;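 note: negative B-score means reduced calcium response which marks RGS4 activation or potentiation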
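Reagent: ECmax carbachol challenge; Test system: M3R-expressing HEK293 line, RGS4 induced by doxycycline; Schedule: overnight RGS4 induction, 30 min dye load 37 °C, 20 min compound RT; Detection: calcium dye Fluo4 fluorescence; Read-out: Agonist-evoked peak-minus-minimum fluorescence over baseline, integrated ratio, B score.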
MrgX1 antag: antagonists of human MrgX1 receptor, primary screen, HEK293 cells, Fluo-4 calcium flux; Mas-related G-protein coupled receptor member X1 (Homo sapiens), Q96LB2; BAM8-22 antagonism; stronger effect = lower value; B-score at 10 µM; 1.3% of 310,000 active; AID 588676, 2011;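 active = calcium-response B-score plate-corrected more than 3 library SD below zero, starting fluorescence within 5 deviations, no agonist response on first addition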;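 note: peak minus trough fluorescence over baseline after final BAM8-22 challenge near maximal dose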
MrgX1 agonist: agonists of human MrgX1 receptor, primary screen, HEK293 cells, Fluo-4 calcium flux; Mas-related G-protein coupled receptor member X1 (Homo sapiens), Q96LB2; Fluo-4 calcium fluorescence, agonist mode; stronger effect = higher value; B-score at 10 µM; 0.44% of 310,000 active;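 active = calcium response B-score plate-corrected fluorescence ratio at least 3 library SD, with starting fluorescence B-score inside 5 SD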
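Material – MrgX1-expressing HEK293 cells · Input – 15,000 cells seeded per well · Dosing – compound as first of three additions · Times – overnight seeding, then 1 h dark dye loading · Measured by – kinetic Fluo-4 NW fluorescence of intracellular calcium · Read-out – B-scored fluorescence response ratio · Benchmarks – positive and negative control wells on each plate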
MrgX1 allo conf: MrgX1 positive allosteric modulators, duplicate retest, confirmation, HEK293 cells, Fluo-4 calcium flux; shares compounds with MrgX1 PAM; Fluo-4 calcium fluorescence, FDSS; activation (ratio percentage), % at 10 µM; 13% of 1,200 active; AID 602413, 2012;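 active = ratio at least 3 SD above the weak peptide control, stable starting fluorescence, no direct agonism earlier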;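 note: compound followed by low BAM8-22 agonist challenge near EC20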
MrgX1 antag conf: MrgX1 receptor antagonists, duplicate retest, confirmation, HEK293 cells, Fluo-4 calcium flux | shares compounds with MrgX1 antag | BAM8-22 calcium flux; stronger effect = lower value | remaining BAM8-22 calcium response % of control (stronger effect = lower value), % at 10 µM | 19% of 2,300 active;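 active = remaining agonist calcium response no higher than 100% minus 3 SD of agonist-only control wells, with starting fluorescence near control levels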;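 note: agonist BAM8-22 given at a near maximal EC90 to ECmax level; peak minus minimum fluorescence divided by baseline after agonist addition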
HEK293 Ca flux: nonspecific calcium signal in parental HEK293, confirmation, counter-screen for MrgX1 antagonist project, parental HEK293 cells, Fluo-4 calcium flux; shares compounds with MrgX1 antag; Fluo-4 calcium fluorescence, FDSS; fluorescence ratio F(max-min)/F0 at 10 µM; 2% of 4,000 active; AID 624111, 2012;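 active = duplicate-averaged calcium fluorescence ratio at least three times the standard deviation of buffer wells, a nonspecific response in parental cells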
HEK293 Ca counter: calcium response in parental HEK293 cells, primary screen, counter-screen for MrgX1 allosteric activator project, cell-based, Fluo-4 calcium flux, duplicate | shares compounds with MrgX1 antag | Fluo-4 fluorescence ratio; stronger effect = higher value | fluorescence ratio F(max-min)/F0 at 10 µM | 0.4% of 4,000 active;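 active = calcium fluorescence ratio, averaged over duplicates, at least 3 SD of the buffer-well ratio, meaning a nonspecific response in receptor-free cells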;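 note: untransfected parental HEK293 lacking MrgX1 used as counterscreen for MrgX1 allosteric activators; fluorescence change taken during the second addition on a kinetic imager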
HEK293 Ca cntr2: calcium response in parental HEK293 cells, primary screen, counter-screen for MrgX1 agonist project, cell-based, Fluo-4 calcium flux, duplicate, agonist mode; Fluo-4 calcium fluorescence (FDSS); stronger effect = higher value; fluorescence ratio F(max-min)/F0 at 10 µM; shares compounds with MrgX1 antag; 8.7% of 4,000 active;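 active = calcium fluorescence ratio at least three times the spread of buffer wells, meaning a non-specific response in parental cells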
* hit, by the source's call. This is a sample that favours compounds with a hit; in the whole collection about 3.5% have one here.

Screening CCC(C)(C)C1CCc2c(sc(NC(=O)c3ccccc3C(=O)O)c2C#N)C1 (stereo unspecified) returned RGS4 inh inactive, MrgX1 PAM 8.4*, RGS4 act inactive, MrgX1 antag -6.4*, MrgX1 agonist inactive, MrgX1 allo conf inactive, MrgX1 antag conf inactive, HEK293 Ca flux inactive, HEK293 Ca counter inactive and HEK293 Ca cntr2 57*.
NC1=NC[C@H](Cc2ccc(O)cc2)N1CCCCC1CCCCC1 was read as RGS4 inh inactive, MrgX1 PAM 9.3*, RGS4 act inactive, MrgX1 antag inactive, MrgX1 agonist inactive, MrgX1 allo conf inactive, HEK293 Ca flux inactive, HEK293 Ca counter inactive and HEK293 Ca cntr2 inactive.
`Cc1cc([N+](=O)[O-])nn1CC(=O)N/N=C/c1ccc(O)cc1O` gave RGS4 inh inactive, MrgX1 PAM inactive, RGS4 act inactive, MrgX1 antag inactive and MrgX1 agonist inactive.
`Cc1nc2ccc(NC(=O)Cc3ccc(Br)cc3)cc2s1` gave RGS4 inh inactive, MrgX1 PAM inactive, RGS4 act inactive, MrgX1 antag inactive and MrgX1 agonist inactive.
`O=C(c1cccn2c(=O)c3ccccc3nc12)N1CCN(Cc2ccc3c(c2)OCO3)CC1` gave RGS4 inh inactive, MrgX1 PAM inactive, RGS4 act inactive, MrgX1 antag inactive and MrgX1 agonist inactive.
Screening NC1=NC[C@H](Cc2ccc(O)cc2)N1CCc1cccc2ccccc12 returned RGS4 inh inactive, MrgX1 PAM 9.6*, RGS4 act inactive, MrgX1 antag -12*, MrgX1 agonist inactive, MrgX1 allo conf inactive, MrgX1 antag conf inactive, HEK293 Ca flux inactive, HEK293 Ca counter inactive and HEK293 Ca cntr2 inactive.
`CC(C)(Oc1ccc(Cl)cc1)C(=O)NCC1CCCO1` (stereo unspecified) gave RGS4 inh inactive, MrgX1 PAM inactive, RGS4 act inactive, MrgX1 antag inactive and MrgX1 agonist inactive.
`O=c1[nH]c(Nc2ccccc2Cl)cc2ccccc12` gave RGS4 inh inactive, MrgX1 PAM 8*, RGS4 act inactive, MrgX1 antag inactive, MrgX1 agonist inactive, MrgX1 allo conf inactive, HEK293 Ca flux inactive, HEK293 Ca counter inactive and HEK293 Ca cntr2 inactive.
Screening NS(=O)(=O)c1ccc(NC(=O)CSc2ncccn2)cc1 returned RGS4 inh inactive, MrgX1 PAM 16*, RGS4 act inactive, MrgX1 antag inactive, MrgX1 agonist inactive, MrgX1 allo conf inactive, HEK293 Ca flux inactive, HEK293 Ca counter inactive and HEK293 Ca cntr2 inactive.
For COc1cc(/C=C2\SC(N3CCc4ccccc4C3)=NC2=O)cc(OC)c1OC the results were RGS4 inh inactive, MrgX1 PAM inactive, RGS4 act inactive, MrgX1 antag inactive and MrgX1 agonist inactive.
O=C(NCCNC(=O)c1cc(Cl)ccc1Cl)c1ccccn1 was read as RGS4 inh inactive, MrgX1 PAM 9.3*, RGS4 act inactive, MrgX1 antag inactive, MrgX1 agonist inactive, MrgX1 allo conf inactive, HEK293 Ca flux inactive, HEK293 Ca counter inactive and HEK293 Ca cntr2 77*.
CC(=C/c1ccccc1)/C=N/NC(=O)c1ccc2nc[nH]c2c1 was read as RGS4 inh inactive, MrgX1 PAM inactive, RGS4 act inactive, MrgX1 antag inactive and MrgX1 agonist inactive.
For O=C(COC(=O)CCc1ccccc1)Nc1ccc(F)cc1Cl the results were RGS4 inh inactive, MrgX1 PAM inactive, RGS4 act inactive, MrgX1 antag inactive and MrgX1 agonist inactive.
For O=C(CN(C(=O)CNC(=O)c1cccs1)c1ccccc1)NC1CCCCC1 the results were RGS4 inh inactive, MrgX1 PAM 37*, RGS4 act inactive, MrgX1 antag inactive, MrgX1 agonist inactive, MrgX1 allo conf inactive, HEK293 Ca flux inactive, HEK293 Ca counter inactive and HEK293 Ca cntr2 inactive.
COc1ccccc1CNC(=O)C1CCC(CNc2c(N3CCC(C)CC3)c(=O)c2=O)CC1 (stereo unspecified) was read as RGS4 inh inactive, MrgX1 PAM 6.6*, RGS4 act inactive, MrgX1 antag inactive, MrgX1 agonist inactive, MrgX1 allo conf inactive, HEK293 Ca flux inactive, HEK293 Ca counter inactive and HEK293 Ca cntr2 inactive.
Screening O=C1CCCN1CCCNc1nc2c(S(=O)(=O)c3ccccc3)nnn2c2ccc(Cl)cc12 returned RGS4 inh inactive, MrgX1 PAM inactive, RGS4 act inactive, MrgX1 antag inactive and MrgX1 agonist inactive.
`O=C(Nc1ccccn1)c1csc2c1CCCC2` gave RGS4 inh inactive, MrgX1 PAM 8.6*, RGS4 act inactive, MrgX1 antag inactive, MrgX1 agonist inactive, MrgX1 allo conf inactive, HEK293 Ca flux inactive, HEK293 Ca counter inactive and HEK293 Ca cntr2 inactive.
For Cc1c(C(C)(C)C)c(C=S)n2ccccc12 the results were RGS4 inh inactive, MrgX1 PAM 8.5*, RGS4 act inactive, MrgX1 antag inactive, MrgX1 agonist inactive, MrgX1 allo conf inactive, HEK293 Ca flux inactive, HEK293 Ca counter inactive and HEK293 Ca cntr2 inactive.
